Paper PMC12541585 (Acta Pharmaceutica Sinica. B, 2025)

Test system: MDA-MB-231 xenograft
Experiment: MDA-MB-231 xenograft model
Format: in vivo, BALB/c nude mice
Conditions: immunohistochemical staining of MDA-MB-231 tumors, vs control group
Outline: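 Female nude mice received 5×10^6 MDA-MB-231 cells in 100 μL Matrigel/PBS (1:1) subcutaneously into the right flank. At ≥80 mm³, mice were randomised into five groups, each dosed intraperitoneally every three days: test compound at 0.1, 0.5 or 1 mg/kg, paclitaxel 4 mg/kg, or PBS. Excised tumour sections were stained with anti-CXCR4 (1:100, 4 °C overnight), then HRP secondary (30 min) and DAB.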

CC(=O)O[C@H]1C(=O)[C@@]2(C)[C@H]([C@H](OC(=O)c3ccccc3)[C@]3(O)C[C@H](OC(=O)[C@H](O)[C@@H](NC(=O)c4ccccc4)c4ccccc4)C(C)=C1C3(C)C)[C@]1(OC(C)=O)CO[C@@H]1C[C@@H]2O [PTX, Paclitaxel]
proportion of CXCR4-positive cells in tumor tissue: little effect
